Measurements: ChEMBL document CHEMBL5674890, “Selective inhibition of CBP/p300 HAT by A-485 results in suppression of lipogenesis and hepatic gluconeogenesis” (Cell Death Dis, 2020)
Active and inactive are the calls of the source. The rule behind the calls is not given here.

How the values were obtained:
Mus musculus [1] = assay: Inhibition of lipogenesis in C57BL/6 mouse supplemented with normal chow diet assessed as decrease in SCD1 mRNA expression at 20 mg/kg/day, ip administered for 1 week measured by RT-qPCR assay; format: functional, organism-based; settings: time 1.0 weeks
Method in brief: (§1)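 Eight-week-old male C57BL/6 mice on normal chow were given 20 mg·kg−1·day−1 ip daily for 7 days or vehicle. Epididymal WAT was collected. Lipogenic, adipogenic and fatty-acid-oxidation transcripts were quantified by Trizol extraction and SYBR Green RT-qPCR. FAS, ACC, PPARγ and C/EBPα protein were assessed by western blot. n = 5–9; mean ± SEM.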

Mus musculus [2] = organism: Mus musculus; assay: Inhibition of glucogenesis in mouse assessed as decrease in hepatic FOXO1 protein expression measured by western blot analysis; format: functional, organism-based
Method in brief: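 Livers from vehicle- or treated mice (ip 20 mg·kg−1·day−1 for 7 days) homogenized in lysis buffer; FOXO1 and C/EBPα analysed by western blot.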

Mus musculus [3] = assay: Inhibition of hepatic lipogenesis in C57BL/6 mouse supplemented with normal chow diet assessed as effect on ACADVL mRNA expression at 20 mg/kg/day, ip administered for 1 week measured by RT-qPCR assay; format: functional, organism-based; settings: time 1.0 weeks
Method in brief: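 Normal-chow male C57BL/6 mice, 8 weeks old, were injected ip at 20 mg·kg−1·day−1 daily for 7 days or given vehicle. Liver RNA was extracted with Trizol, and fatty-acid-oxidation gene transcripts were quantified by SYBR Green RT-qPCR. n = 5–9; mean ± SEM.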

Hepatocyte [4] = assay: Inhibition of glucogenesis in mouse primary hepatocytes stimulated with 100 uM 8-Br-cAMP assessed as decrease in glucose production at 3 uM measured after 24 hrs; format: functional, cell-based
Method in brief: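 Two-step-perfusion primary mouse hepatocytes pretreated 16 h with 100 nM dexamethasone. Then incubated 24 h in glucose-free DMEM with 1 mM pyruvate, 10 mM lactate, 0.25% BSA, 100 μM 8-Br-cAMP and 3 μM test agent. Medium glucose measured colorimetrically. Mean ± SEM, three independent experiments.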

Mus musculus [5] = assay: Anti-obesity activity in C57BL/6 mouse supplemented with high fat diet assessed as effect on random blood glucose at 20 mg/kg/day, ip administered for 1 week; format: functional, organism-based; settings: time 1.0 weeks
Method in brief: (§2)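 Male C57BL/6 mice fed high-fat diet for 14 weeks from 5 weeks of age, then ip 20 mg·kg−1·day−1 for 7 days. Body weight, EchoMRI lean/fat mass, and random or 16 h-fasted blood glucose recorded, as the line states.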

Adipocyte [6] = assay: Inhibition of lipogenesis in mouse adipocytes isolated stromal vascular cells assessed as decrease in C/EBPalpha mRNA expression measured after 24 hrs by RT-qPCR assay; format: functional, cell-based
Method in brief: (§3)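 Stromal vascular cells from inguinal WAT of C57BL/6 mice, grown in DMEM/F12 + 10% FBS at 37 °C, 10% CO2. At confluence, induced 48 h with 5 μg/ml insulin, 1 μM dexamethasone, 0.5 mM isobutylmethylxanthine, then 6 days in 5 μg/ml insulin; fully differentiated day 8. Mature adipocytes exposed to inhibitor 24 h. Total RNA by Trizol, SYBR Green RT-qPCR; protein by western blot.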

Mus musculus [7] = assay: Inhibition of lipogenesis in C57BL/6 mouse supplemented with normal chow diet assessed as decrease in DGAT2 mRNA expression at 20 mg/kg/day, ip administered for 1 week measured by RT-qPCR assay; format: functional, organism-based; settings: time 1.0 weeks; method in brief: as §1
Hepatocyte [8] = assay: Inhibition of lipogenesis in mouse primary hepatocytes assessed as decrease in ACC protein expression at 3 uM in presence of 100 nM insulin and 5 to 25 mM glucose measured after 18 hrs by western blot analysis; format: functional, cell-based
Hepatocyte [9] = assay: Inhibition of glucogenesis in mouse primary hepatocytes stimulated with 100 uM 8-Br-cAMP assessed as effect on pCREB protein expression at 3 uM measured after 1 hr by western blot analysis; format: functional, cell-based
Method in brief: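 Primary hepatocytes from C57BL/6 mice, isolated by two-step perfusion, were co-treated with 3 μM A-485 and 100 μM 8-Br-cAMP for 1 h. Phospho-CREB, phospho-AMPK and phospho-TORC2 were detected by western blot of cell lysates. Three independent experiments; mean ± SEM.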

Mus musculus [10] = assay: Anti-obesity activity in C57BL/6 mouse supplemented with high fat diet assessed as decrease in total fat mass at 20 mg/kg/day, ip administered for 1 week; format: functional, organism-based; settings: time 1.0 weeks; method in brief: as §2
Adipocyte [11] = assay: Inhibition of lipogenesis in mouse adipocytes isolated stromal vascular cells assessed as decrease in FASN mRNA expression measured after 24 hrs by RT-qPCR assay; format: functional, cell-based; method in brief: as §3
HepG2 [12] = assay: Inhibition of glucogenesis in human HepG2 cells stimulated with 8-Br-cAMP at 3 uM assessed as effect on change in TORC2/CREB interaction measured by coimmunoprecipitation analysis; format: functional, cell-based
Method in brief: (§4)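 HepG2 cells treated with 3 μM compound. CREB association with CBP and TORC2 assessed by coimmunoprecipitation (antibody 2 h, protein A/G beads overnight at 4 °C) and western blot.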

Mus musculus [13] = assay: Inhibition of hepatic lipogenesis in C57BL/6 mouse supplemented with normal chow diet assessed as decrease in FAS protein expression at 20 mg/kg/day, ip administered for 1 week measured by western blot analysis; format: functional, organism-based; settings: time 1.0 weeks
Method in brief: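 Normal-chow male C57BL/6 mice, 8 weeks old, were injected ip at 20 mg·kg−1·day−1 daily for 7 days or given vehicle. Liver tissue was homogenized in lysis buffer, and FAS and ChREBP protein were assessed by western blot. n = 5–9.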

Mus musculus [14] = assay: Anti-obesity activity in 16 hrs fasted C57BL/6 mouse supplemented with normal chow diet assessed as decrease in blood glucose level at 20 mg/kg/day, ip administered for 1 week measured after 15 mins by intraperitoneal glucose tolerance test; format: functional, organism-based; settings: time 1.0 weeks
Method in brief: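 Male C57BL/6 mice on normal chow, 8 weeks old, given 20 mg·kg−1·day−1 ip daily for 7 days. After 16 h fasting, glucose 2 g/kg body weight ip; blood glucose read during the test. Mean ± SEM, n = 5–9; t test or ANOVA, P < 0.05.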

Mus musculus [15] = assay: Inhibition of hepatic lipogenesis in C57BL/6 mouse supplemented with normal chow diet assessed as decrease in triglyceride level at 20 mg/kg/day, ip administered for 1 week measured by Oil red O staining method; format: functional, organism-based; settings: time 1.0 weeks
Mus musculus [16] = assay: Inhibition of lipogenesis in C57BL/6 mouse supplemented with high-fat diet assessed as decrease in PPARgamma protein expression at 20 mg/kg/day, ip administered for 1 week measured measured by western blot analysis; format: functional, organism-based; settings: time 1.0 weeks
Method in brief: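 Male C57BL/6 mice were fed high-fat diet for 14 weeks from 5 weeks of age, then injected ip with 20 mg·kg−1·day−1 for 7 days or given vehicle. Epididymal and inguinal WAT were weighed, examined by H&E, and analysed. Transcripts were measured by Trizol/SYBR Green RT-qPCR; proteins by western blot. n = 5–9; mean ± SEM.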

HepG2 [17] = assay: Inhibition of glucogenesis in human HepG2 cells stimulated with 8-Br-cAMP at 3 uM assessed as effect on change in CBP/CREB interaction measured by coimmunoprecipitation analysis; format: functional, cell-based; method in brief: as §4
Hepatocyte [18] = assay: Inhibition of glucogenesis in mouse primary hepatocytes stimulated with 100 uM 8-Br-cAMP assessed as decrease in G6Pc mRNA expression at 3 uM measured after 8 hrs by RT-qPCR assay

Q: Which results are given for `CNC(=O)Nc1ccc2c(c1)CCS21OC(=O)N(CC(=O)N(Cc2ccc(F)cc2)[C@@H](C)C(F)(F)F)C1=O` (stereo partly drawn)?
A: inhibition (Mus musculus [1]): Active; inhibition (Mus musculus [2]): Active; inhibition (Mus musculus [3]): inactive; inhibition (Hepatocyte [4]): Active; Activity (Mus musculus [5]): inactive; inhibition (Adipocyte [6]): Active; inhibition (Mus musculus [7]): Active; inhibition (Hepatocyte [8]): Active; inhibition (Hepatocyte [9]): inactive; Activity (Mus musculus [10]): Active; inhibition (Adipocyte [11]): Active; inhibition (HepG2 [12]): inactive; inhibition (Mus musculus [13]): Active; Activity (Mus musculus [14]): Active; inhibition (Mus musculus [15]): Active; inhibition (Mus musculus [16]): Active; inhibition (HepG2 [17]): inactive; inhibition (Hepatocyte [18]): Active
